Measurements collected from several papers.
Compare with care: the assays were run in different laboratories.
Methionyl-tRNA synthetase, putative: Methionyl-tRNA synthetase, putative (Trypanosoma brucei brucei, UniProt Q38C91)
BRD9: Bromodomain-containing protein 9 (BRD9, Homo sapiens, UniProt Q9H8M2)
SLC10A2: Ileal sodium/bile acid cotransporter (SLC10A2, Homo sapiens, UniProt Q12908)
ACVR2A: Activin receptor type-2A (ACVR2A, Homo sapiens, UniProt P27037)
SETD7: Histone-lysine N-methyltransferase SETD7 (SETD7, Homo sapiens, UniProt Q8WTS6)
STK35: Serine/threonine-protein kinase 35 (STK35, Homo sapiens, UniProt Q8TDR2)

| SMILES | target | assay | system | setting | endpoint | result |
| --- | --- | --- | --- | --- | --- | --- |
| O=C(Cc1cc(Cl)cc(Cl)c1)N1CCCC(c2nc3cc(Cl)c(Cl)cc3[nH]2)C1 (centres unmarked) | Methionyl-tRNA synthetase, putative | thermal stability, DSF | – | 100 µM | ΔTm | 7 °C |
| CC(=O)N[C@H]1CSSC[C@@H](C(=O)N[C@@H](Cc2c[nH]c3ccccc23)C(N)=O)NC(=O)[C@H](Cc2ccccc2)NC(=O)[C@H](CCCNC(=N)N)NC1=O | Melanocortin receptor 5 (MC5R, Homo sapiens, UniProt P33032) | cAMP, agonist | HEK293 | 3 min | Emax | 0% |
| C[S+]([O-])c1ccc(-c2nc(-c3ccncc3)c(-c3ccc(F)cc3)[nH]2)cc1 (centres unmarked) | BRD9 | thermal stability, DSF | – | 10 µM | ΔTm | -0.33 °C |
| COc1cc(Cl)c(C(=O)N[C@@H](CN[C@H]2CC[C@@H](N)CC2)Cc2ccc(C#N)cc2)cc1-c1ccc(CN[C@H](C)c2ccc(C)cc2)o1 | Cyclin-dependent kinase-like 3 (CDKL3, Homo sapiens, UniProt Q8IVW4) | enzyme activity, inhibitor | – | 1 µM | remaining activity | 95% |
| Cc1cc(NC(=O)c2cccc3cc(-c4cccc5[nH]nc(N)c45)ccc23)ccc1F | Phosphatidylinositol 5-phosphate 4-kinase type-2 alpha (PIP4K2A, Homo sapiens, UniProt P48426) | enzyme activity, inhibitor | – | 0.1 µM | activity vs control | 98% |
| CCCCOc1cc(C(=O)NCCN(CC)CC)c2ccccc2n1 | SLC10A2 | transporter uptake, inhibitor, radiometric | – | 1 mM | inhibition | 68.8% |
| Cc1cnc(Nc2ccc(OCCN3CCCC3)cc2)nc1Nc1cccc(S(=O)(=O)NC(C)(C)C)c1 | BRD9 | thermal stability, DSF | – | 10 µM | ΔTm | 0.58 °C |
| Cn1c2c(c3ccc(Cl)c(Cl)c31)C(C#N)C1(CCCC1)NC2=O (centres unmarked) | ACVR2A | thermal stability, DSF | – | 10 µM | ΔTm | 0 °C |
| Oc1ccc(-c2nc(-c3ccncc3)c(-c3ccc(F)cc3)[nH]2)cc1 | PHIP, BD2 (Homo sapiens, UniProt Q8WWQ0) | thermal stability, DSF | – | 10 µM | ΔTm | 0.27 °C |
| C[C@@H]1C[C@H]2[C@@H]3CCC4=CC(=O)C=C[C@]4(C)[C@@]3(F)[C@@H](O)C[C@]2(C)[C@@]1(O)C(=O)CO | SLC10A2 | transporter uptake, inhibitor, radiometric | – | 1 mM | inhibition | < 10% |
| Nc1ccn([C@H]2C[C@H](O)[C@@H](COP(=O)(O)OP(=O)(O)OP(=O)(O)O)O2)c(=O)n1 | DNA polymerase lambda (POLL, Homo sapiens, UniProt Q9UGP5) | enzyme activity, substrate | – | – | Km | 0.016 µM |
| O=c1c(-c2cc(O)c(O)c(O)c2)coc2cc(O)c(O)c(O)c12 | SETD7 | cell-free assay | – | 10 µM | inhibition | 34% |
| Nc1ncnc2occ(-c3ccc(NC(=O)Nc4cc(C(F)(F)F)ccc4F)cc3)c12 | STK35 | cell-free assay, inhibitor | – | 20 µM | remaining signal | 1.6% |
| CN(CCNCc1cc(Cl)cc(Cl)c1)c1nc2nc(Cl)ccc2[nH]1 | Methionyl-tRNA synthetase, putative | thermal stability, DSF | – | 100 µM | ΔTm | 18.4 °C |
| O=C(O)C1=CC(=C(c2ccc(O)c(C(=O)O)c2)c2ccc(O)c(C(=O)O)c2)C=CC1=O | SETD7 | cell-free assay | – | 10 µM | inhibition | 100% |
| CSc1ccc2c(c1)N(CCC1CCCCN1C)c1ccccc1S2 (centres unmarked) | SLC10A2 | transporter uptake, inhibitor, radiometric | – | 1 mM | inhibition | 97.1% |
| CCOC(=O)[C@](CC)(CCCS(=O)(=O)CCOCCOCCNC(=O)OC(C)(C)C)NC(=O)c1ccc(C2CC2)c(Cc2ccc(F)cc2)n1 | Cannabinoid receptor 2 (CNR2, Homo sapiens, UniProt P34972) | cAMP, agonist | – | – | Emax | 89% |
| CN1CCC2(CC1)NC(=O)c1c(c3ccc(Cl)c(Cl)c3n1C)C2C#N (racemic) | ACVR2A | thermal stability, DSF | – | 10 µM | ΔTm | 0.4 °C |
| COC(=O)c1ccc(N2CCN(C)CC2)c(NC(=O)c2cccc(OC)c2)c1 | WD repeat-containing protein 5 (WDR5, Homo sapiens, UniProt P61964) | thermal stability, DSF | – | 100 µM | ΔTm | 8.4 °C |
| Cc1ccc(C(=O)Nc2ccc(CN3CCN(C)CC3)c(C(F)(F)F)c2)cc1C#Cc1cnc2cccnn12 | STK35 | enzyme activity, inhibitor | – | 23.5 nM | remaining activity | 98% |
